# High-throughput results as filed in PubChem BioAssay.
# STEP block: inhibitors of human striatal-enriched phosphatase STEP; P54829; recombinant STEP, OMFP fluorogenic substrate, fluorescence; inhibition, % at 20 µM; 360,000 compounds, 0.25% hits;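 active means inhibition at 20 µM, scaled per plate between control wells, above about 37%, limit read from the data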
#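 System: isolated STEP enzyme; schedule: 20 min enzyme reaction at room temperature, protected from light; medium: Bis-Tris buffer pH 6.0, 2.5 mM DTT, 0.005% Tween 20; signal: fluorescence, 480/540 nm; dosing: single compound dose of 20 µM, 1% DMSO final; also added: OMFP substrate, 25 µM final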
# LMPTP block: blocks human LMPTP phosphatase. recombinant LMPTP-A, OMFP fluorogenic substrate, fluorescence intensity. inhibition, % at 20 µM. 360,000 compounds, 0.22% hits;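 active means compounds that cut the enzyme signal by at least half of the control window in the single-dose screen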
# Target sequence (P24666 whole entry, looked up): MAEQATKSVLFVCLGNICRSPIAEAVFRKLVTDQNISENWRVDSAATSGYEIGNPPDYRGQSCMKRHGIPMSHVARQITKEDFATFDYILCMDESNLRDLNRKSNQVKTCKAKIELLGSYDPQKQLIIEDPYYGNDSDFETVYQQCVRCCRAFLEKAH
#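 Test system: LMPTP-A, protein tyrosine phosphatase of low molecular weight; Input: 0.625 nM enzyme; Incubation: 50 min dark incubation at room temperature; Signal: endpoint fluorescence intensity from OMFP dephosphorylation; Read-out basis: % inhibition versus control wells.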
# SUMO1-SIM PPI: modulators of human SUMO1-mediated protein-protein interactions | 360,000 compounds, 0.33% hits | inhibition, % at 20 µM | P63165 | AID 602429 | SUMO1 binding to a labelled peptide, TR-FRET, 1 h; in the data active means inhibition above about 37%
# Target sequence (P63165 whole entry, looked up): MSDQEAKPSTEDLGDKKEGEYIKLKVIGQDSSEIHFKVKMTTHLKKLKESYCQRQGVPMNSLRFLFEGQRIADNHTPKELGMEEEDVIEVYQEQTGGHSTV
# DNMT1 inh: DNMT1 (human) enzyme inhibition. DNMT1 molecular beacon, Hinp1I cleavage, fluorescence. inhibition (reported as % activation of signal), % at 10 µM. 360,000 compounds, 0.83% hits; in the data active means inhibition above about 50%
# HKDC1 inhibitor: inhibitors of human hexokinase HKDC1; inhibition, % at 20 µM; Q2TB90; recombinant HKDC1, G6PDH/diaphorase resazurin coupled fluorescence; 340,000 compounds, 0.16% hits;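 active means inhibition above about 35% when tested at 20 µM, limit read from the data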
#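 Incubation: 90 min at room temperature in dark / Material: recombinant HKDC1 (HK5) hexokinase enzyme, produced in-house / Quantity: enzyme 5 µg/mL final / Compound: one dose of 20 µM, 1% DMSO / Reagent: glucose and ATP substrates / Buffer or medium: Tris pH 8.0 buffer with MgCl2, Tween-20, BSA, BME / Technique: resorufin fluorescence at 613 nm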
# Scp1 inh: blocks human Scp-1 phosphatase activity; Q9GZU7; Recombinant Scp1, phosphopeptide, malachite green phosphate absorbance; inhibition, % at 20 µM; 340,000 compounds, 0.88% hits; AID 493091;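 active means inhibition above about 50% at 20 µM, limit read from the data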
# Target sequence (Q9GZU7 76-261 limits assumed): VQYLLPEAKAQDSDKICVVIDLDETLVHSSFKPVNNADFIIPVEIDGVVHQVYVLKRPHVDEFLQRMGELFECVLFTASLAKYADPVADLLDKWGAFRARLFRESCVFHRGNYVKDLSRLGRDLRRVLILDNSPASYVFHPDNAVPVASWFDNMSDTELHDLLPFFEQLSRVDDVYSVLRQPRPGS
#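 assay system = SCP-1 phosphatase catalytic domain, residues 76-261 | buffer or medium = 50 mM Tris acetate pH 5.5, 0.005% Tween-20, 10 mM MgCl2 | incubation = enzyme reaction 45 min at room temperature, colour 5 min, stabilisation 30 min | signal = Phosphate-binding colour reagent, absorbance read at 630 nm | measure = % inhibition at 20 µM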
# Scp1 confirm: Scp-1 (human) inhibition, single-dose confirmed; shares compounds with Scp1 inh; recombinant SCP-1 catalytic domain, phosphate release, malachite green absorbance; inhibition, % at 20 µM; 2,500 compounds, 61% hits; AID 540281
# Scp-1 MG ctr: colorimetric interference in Scp-1 counter-screen; AID 540313; Colorimetric interference counterscreen, malachite green absorbance 630 nm; shares compounds with Scp1 inh; 2,500 tested, under 10 active; apparent inhibition (interference), % at 20 µM;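 further: compounds added after enzyme reaction finished so only phosphate colour detection is probed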
# Scp-1 Tm shift: validation of human Scp-1 inhibitors by thermal shift binding; shares compounds with Scp1 inh; Recombinant SCP1, Sypro Orange thermal shift Tm; thermal shift relative to vanadate control, % at 40 µM; 1,500 compounds, 25% hits; AID 540329;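 active means substances whose mean melting-temperature shift, as a percentage of the reference inhibitor's shift, reaches about 5.3%, limit read from the data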
# Numbers stand for hits; . = inactive; / = no result given. The list is not random: actives were taken first. Their share in the collection is about 1.8%.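 How the source made its calls, unless noted: active means inhibition of at least 30% at 20 µM; inactive means the rest.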
SMILES,STEP block,LMPTP block,SUMO1-SIM PPI,DNMT1 inh,HKDC1 inhibitor,Scp1 inh,Scp1 confirm,Scp-1 MG ctr,others
CCn1c2ccccc2c2nnc(SCC(=O)c3c(N)n(C)c(=O)n(C)c3=O)nc21,.,.,.,.,.,62.7,.,.,
CNc1ccc(Br)cc(C(=O)/C=C/c2cccc(OC)c2)c1=O,.,.,.,.,.,.,/,/,
COc1ccc2[nH]cc(C=O)c2c1,.,.,.,.,.,.,/,/,
NC(CCC(=O)O)C12CC3CC(CC(C3)C1)C2 (stereo not drawn),.,.,.,.,.,.,/,/,
Cc1ccc(C(=O)Nc2cccc(S(=O)(=O)N3CCCCC3)c2)cc1S(=O)(=O)N1CCOCC1,.,.,.,.,.,.,/,/,
C[C@H](CO)N1C[C@H](C)[C@@H](CN(C)Cc2ccncc2)Oc2c(NS(=O)(=O)c3cn(C)cn3)cccc2C1=O,.,.,.,.,.,57.1,.,.,
Cc1c(CCC(=O)O)c(=O)oc2c(C)c3occ(-c4ccc(Cl)cc4)c3cc12,.,88,.,.,.,64,77,.,Scp-1 Tm shift=.
O=C(CNC(=O)N1CC(=O)Nc2ccccc21)NCCc1cccc(F)c1,.,.,.,.,.,.,/,/,
CN(CC(=O)Nc1cccc(F)c1)C(=O)c1ccc(N2C(=O)c3ccccc3C2=O)cc1,.,.,.,.,.,.,/,/,
O=C1/C(=C/c2cccnc2)SC(=S)N1c1ccccc1,.,.,.,.,.,.,/,/,
N/C(=N\NC(=O)c1cccc(F)c1)c1cc2ccccc2oc1=O,.,.,.,.,.,53,72,.,Scp-1 Tm shift=.
Cc1cccc(C)c1NC(=O)C1CCCN1S(=O)(=O)c1ccc2c(c1)n(C)c(=O)c(=O)n2C (stereo not drawn),.,.,.,.,.,.,.,.,
CC(=O)c1ccc(N2CCN(Cc3nc(Cc4ccccc4)no3)CC2)cc1,.,.,.,.,.,.,/,/,
CN(CCCCCCCCCCN(C)C(=O)Oc1cccc([N+](C)(C)C)c1)C(=O)Oc1cccc([N+](C)(C)C)c1,.,.,.,.,.,.,/,/,
COCCN(C(=O)Cn1nnc2ccccc21)C(C(=O)NC1CCCCC1)c1ccc(OC)cc1OC (stereo not drawn),.,.,.,.,.,70.8,47.9,.,Scp-1 Tm shift=.
O=C(Nc1ccc(S(=O)(=O)Nc2nccs2)cc1)c1ccc(=O)[nH]c1,.,.,.,.,.,70.0,60.2,.,Scp-1 Tm shift=8.9
Cc1nn(CC(=O)N2CCN(Cc3ccccc3)CC2)c(=O)c2ccccc12,.,.,.,.,.,.,/,/,
Cc1nnc(NS(=O)(=O)c2ccc(N=Nc3ccc(N)nc3N)cc2)s1,.,.,.,.,.,67.4,34.5,.,Scp-1 Tm shift=9.1
C[N+]1(C2CCC3CCCC2C3O)CCCC1 (stereo not drawn),.,.,.,.,.,92.8,76.1,.,Scp-1 Tm shift=.
CC1C=CC=CC=CC=CC=CC=CC=CC(OC2OC(C)C(O)C(N)C2O)CC2OC(O)(CC(O)CC(O)C(O)CCC(O)CC(O)CC(=O)OC(C)C(C)C1O)CC(O)C2C(=O)O (stereo not drawn),.,.,.,94.5,.,88.9,65.1,.,Scp-1 Tm shift=.
CCOC(=O)c1cnc2nc(NCc3ccc(OC)c(OC)c3)[nH]n2c1=O,.,.,.,.,.,53.7,31.4,.,Scp-1 Tm shift=.
NC(CSC1(c2cccc3ccccc23)c2ccccc2-c2ccccc21)C(=O)O (stereo not drawn),.,.,.,.,.,.,/,/,
CC1CCc2[nH]c3ccc(C(=O)N(C)CC(=O)Nc4ccccc4C(F)(F)F)cc3c2C1 (stereo not drawn),.,.,.,.,.,.,/,/,
CN(C)S(=O)(=O)c1cccc(NC(=O)COC(=O)/C=C/c2ccco2)c1,.,.,.,.,.,68.3,40.6,.,Scp-1 Tm shift=.
CC1=NC(C(F)(F)F)(C(F)(F)F)C(C#N)=C(C)N1,.,.,.,.,.,56,.,.,
SMILES,STEP block,LMPTP block,SUMO1-SIM PPI,DNMT1 inh,HKDC1 inhibitor,Scp1 inh,Scp1 confirm,Scp-1 MG ctr,others
Cc1ccc(C(=O)Nc2cccc(-c3cnc4ccccc4n3)c2)cc1,.,.,.,.,.,.,/,/,
COc1ccc(CNC(=O)CN(c2ccc(C)cc2)S(=O)(=O)c2c(C)nn(C)c2C)cc1,.,.,.,.,.,.,/,/,
N#C/C(=C\c1cc2c(cc1Br)OCO2)c1ccc(C(=O)O)cc1,.,.,.,.,.,51.7,67.6,.,Scp-1 Tm shift=.
Cc1cc(Br)ccc1NC(=O)CN(C)C(=O)Cn1c(=O)cnc2ccccc21,.,.,.,.,.,96.4,88.6,.,Scp-1 Tm shift=.
CCOC(=O)C1CCN(S(=O)(=O)c2ccc3c(c2)CCCN3C(C)=O)CC1,.,.,.,.,.,.,/,/,
CCOC(=O)N1CCN(c2c(NCCN3CCCCC3CC)c(=O)c2=O)CC1 (stereo not drawn),.,.,.,.,.,.,/,/,
Cn1c(SCC(=O)NC2CCS(=O)(=O)C2)nc2ccccc21 (stereo not drawn),.,.,.,.,.,.,/,/,
O=C(Cn1cnc2c(nnn2-c2cccc(Cl)c2)c1=O)NCc1ccccc1,.,.,.,.,.,52.8,61.7,.,Scp-1 Tm shift=.
NS(=O)(=O)c1ccc(NC(=O)COC(=O)CCC2CCCCC2)cc1,.,.,.,.,.,.,/,/,
COc1ccc(NC(=O)c2cc3c(COC(C)=O)cnc(C)c3oc2=Nc2cccc(C(=O)O)c2)c(OC)c1,98,.,.,.,.,89,64,.,Scp-1 Tm shift=.
O=C(N/N=C/c1cccc(OC2CSC2)c1)c1ccccc1O,.,.,.,.,.,96,59,.,Scp-1 Tm shift=.
O=C(COc1cccc2ccccc12)N/N=C/c1ccco1,.,.,.,.,.,.,/,/,
Cc1cc(C)n(-c2ccc(Oc3ccccc3)c(S(=O)(=O)O)c2)n1,.,.,.,.,.,64.8,46.9,.,Scp-1 Tm shift=.
COc1ccccc1C(=O)C1CCCN(C(=O)c2ccccn2)C1 (stereo not drawn),.,.,.,.,.,.,/,/,
CC1=C(C(=O)OCCNC(=O)c2ccccc2O)C(c2ccccc2[N+](=O)[O-])C(C(=O)OCC2CCCO2)=C(C)N1 (stereo not drawn),.,.,.,.,.,.,/,/,
Cc1ccc(O)c(-c2cc(C(=O)Nc3ccc(S(=O)(=O)N4CC(C)OC(C)C4)cc3)[nH]n2)c1 (stereo not drawn),.,.,.,.,.,.,/,/,
CCOc1ccc(NC(=O)C(Cc2ccccc2)NC(=O)C2CCCCC2)cc1 (stereo not drawn),.,.,.,.,.,.,/,/,
CCOc1ccc(N2CC(C(=O)Nc3c(C)n(C)n(-c4ccccc4)c3=O)CC2=O)cc1 (stereo not drawn),.,.,.,.,.,.,/,/,
CCOC(=O)/C(=C\c1ccccc1)C(=O)c1cc(C(C)=O)c(Nc2ccccc2)s1,.,.,.,.,.,.,/,/,
O=C1COc2ccc(C(=O)COC(=O)c3ccc(F)cc3Cl)cc2N1,.,.,.,.,.,.,/,/,
C[N+](C)(C)CC/C=C1/c2ccccc2CSc2ccccc21,.,.,.,.,.,77,82,.,Scp-1 Tm shift=.
